Measurements from ChEMBL document CHEMBL1165965, “Synthesis and structure-activity relationships of 1,2,3,4-tetrahydropyrido[2,3-b]pyrazines as potent and selective inhibitors of the anaplastic lymphoma kinase” (Bioorg Med Chem, 2010).

Columns and labels:
[1] = target: T1, Tyrosine-protein kinase Mer (Homo sapiens) (UniProt Q12866); assay: Inhibition of MERTK at 1 uM
T1 sequence (whole entry): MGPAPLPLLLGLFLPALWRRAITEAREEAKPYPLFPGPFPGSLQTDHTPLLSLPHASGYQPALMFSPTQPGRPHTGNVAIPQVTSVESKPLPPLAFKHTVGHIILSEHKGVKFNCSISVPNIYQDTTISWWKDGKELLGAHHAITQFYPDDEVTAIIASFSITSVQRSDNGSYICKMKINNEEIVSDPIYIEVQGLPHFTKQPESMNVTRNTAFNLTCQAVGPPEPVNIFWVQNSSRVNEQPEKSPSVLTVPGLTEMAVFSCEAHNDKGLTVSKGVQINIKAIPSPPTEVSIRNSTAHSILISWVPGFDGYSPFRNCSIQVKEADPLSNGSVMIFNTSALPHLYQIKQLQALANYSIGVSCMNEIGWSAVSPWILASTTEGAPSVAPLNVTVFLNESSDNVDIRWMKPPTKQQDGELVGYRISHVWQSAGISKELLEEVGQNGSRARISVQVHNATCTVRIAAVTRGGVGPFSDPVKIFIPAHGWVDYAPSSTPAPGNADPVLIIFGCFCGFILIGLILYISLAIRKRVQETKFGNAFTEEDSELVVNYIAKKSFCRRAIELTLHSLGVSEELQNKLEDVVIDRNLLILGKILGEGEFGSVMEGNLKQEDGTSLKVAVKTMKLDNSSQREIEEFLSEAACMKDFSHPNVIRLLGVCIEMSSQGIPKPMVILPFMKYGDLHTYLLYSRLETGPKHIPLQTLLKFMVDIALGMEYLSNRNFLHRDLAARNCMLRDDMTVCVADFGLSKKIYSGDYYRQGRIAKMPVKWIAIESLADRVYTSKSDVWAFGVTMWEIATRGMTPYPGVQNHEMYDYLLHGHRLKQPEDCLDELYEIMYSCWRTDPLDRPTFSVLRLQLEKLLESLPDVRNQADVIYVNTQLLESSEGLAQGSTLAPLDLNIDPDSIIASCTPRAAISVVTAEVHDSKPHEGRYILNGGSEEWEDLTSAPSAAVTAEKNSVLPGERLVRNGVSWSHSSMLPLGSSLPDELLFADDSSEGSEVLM
Procedure, shortened: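 Kinase-panel screen using KINOMEscan technology, with 250–400 kinases per panel. Each compound was tested at a single concentration, and inhibition of each kinase was recorded. Selectivity was summarised as S(90), the fraction of kinases inhibited by more than 90%.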

[2] = target: T2, Receptor-interacting serine/threonine-protein kinase 4 (Homo sapiens) (UniProt P57078); assay: Inhibition of RIPK4 at 1 uM
T2 sequence (whole entry): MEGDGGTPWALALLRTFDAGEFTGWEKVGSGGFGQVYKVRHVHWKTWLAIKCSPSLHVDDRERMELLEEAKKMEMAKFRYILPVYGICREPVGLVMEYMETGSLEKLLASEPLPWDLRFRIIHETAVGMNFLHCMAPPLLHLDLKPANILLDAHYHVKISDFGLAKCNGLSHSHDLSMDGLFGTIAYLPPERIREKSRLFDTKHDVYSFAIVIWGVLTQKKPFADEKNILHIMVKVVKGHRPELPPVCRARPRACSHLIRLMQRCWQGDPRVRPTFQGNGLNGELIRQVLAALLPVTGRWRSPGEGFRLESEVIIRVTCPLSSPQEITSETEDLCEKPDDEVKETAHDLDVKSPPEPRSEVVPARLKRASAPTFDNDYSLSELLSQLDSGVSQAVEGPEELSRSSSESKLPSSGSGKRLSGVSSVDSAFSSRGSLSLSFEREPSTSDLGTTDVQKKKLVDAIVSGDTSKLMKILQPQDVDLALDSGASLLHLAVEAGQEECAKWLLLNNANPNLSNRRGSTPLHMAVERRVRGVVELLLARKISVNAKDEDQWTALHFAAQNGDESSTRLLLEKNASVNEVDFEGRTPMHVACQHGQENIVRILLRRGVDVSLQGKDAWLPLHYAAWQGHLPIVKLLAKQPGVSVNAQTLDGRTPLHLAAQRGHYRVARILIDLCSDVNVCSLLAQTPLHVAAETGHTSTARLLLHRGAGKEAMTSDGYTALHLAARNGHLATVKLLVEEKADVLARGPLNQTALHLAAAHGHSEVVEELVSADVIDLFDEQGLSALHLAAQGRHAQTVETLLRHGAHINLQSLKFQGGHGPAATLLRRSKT

[3] = target: T3, Serine/threonine-protein kinase LATS2 (Homo sapiens) (UniProt Q9NRM7); assay: Inhibition of LATS2 at 1 uM
T3 sequence (whole entry): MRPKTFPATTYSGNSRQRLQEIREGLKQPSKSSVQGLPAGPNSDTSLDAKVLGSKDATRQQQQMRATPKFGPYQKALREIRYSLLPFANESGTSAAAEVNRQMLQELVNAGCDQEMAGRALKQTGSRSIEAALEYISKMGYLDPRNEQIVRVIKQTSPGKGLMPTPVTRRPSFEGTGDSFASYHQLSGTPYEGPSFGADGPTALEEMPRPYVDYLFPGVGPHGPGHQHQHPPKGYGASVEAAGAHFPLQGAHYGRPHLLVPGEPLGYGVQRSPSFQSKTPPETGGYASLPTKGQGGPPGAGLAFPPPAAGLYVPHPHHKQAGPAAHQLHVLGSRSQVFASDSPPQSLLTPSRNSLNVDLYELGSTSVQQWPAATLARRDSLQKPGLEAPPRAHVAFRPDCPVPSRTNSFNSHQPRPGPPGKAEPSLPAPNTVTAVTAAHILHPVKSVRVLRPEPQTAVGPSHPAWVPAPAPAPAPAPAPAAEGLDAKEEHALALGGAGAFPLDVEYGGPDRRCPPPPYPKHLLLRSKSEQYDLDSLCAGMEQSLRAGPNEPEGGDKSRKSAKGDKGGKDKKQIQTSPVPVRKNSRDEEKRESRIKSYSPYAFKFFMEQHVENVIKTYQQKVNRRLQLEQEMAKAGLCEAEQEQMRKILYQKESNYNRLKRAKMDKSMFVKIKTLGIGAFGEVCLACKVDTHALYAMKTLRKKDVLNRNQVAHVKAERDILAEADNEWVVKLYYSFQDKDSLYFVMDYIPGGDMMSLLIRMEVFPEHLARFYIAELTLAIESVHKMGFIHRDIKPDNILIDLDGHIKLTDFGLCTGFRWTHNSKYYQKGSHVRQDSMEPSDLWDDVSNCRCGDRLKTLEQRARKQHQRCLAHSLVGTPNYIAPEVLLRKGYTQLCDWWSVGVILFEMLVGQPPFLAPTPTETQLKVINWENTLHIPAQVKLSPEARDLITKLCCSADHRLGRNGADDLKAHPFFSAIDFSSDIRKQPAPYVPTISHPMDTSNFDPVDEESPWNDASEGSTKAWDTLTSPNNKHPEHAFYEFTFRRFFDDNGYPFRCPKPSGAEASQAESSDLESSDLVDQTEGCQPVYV

[4] = target: Serine/threonine-protein kinase 38-like (Homo sapiens) (UniProt Q9Y2H1); assay: Inhibition of NDR2 at 1 uM

Measured: inhibition

Sequence of Serine/threonine-protein kinase 38-like (Homo sapiens) (Q9Y2H1 2-464 limits assumed): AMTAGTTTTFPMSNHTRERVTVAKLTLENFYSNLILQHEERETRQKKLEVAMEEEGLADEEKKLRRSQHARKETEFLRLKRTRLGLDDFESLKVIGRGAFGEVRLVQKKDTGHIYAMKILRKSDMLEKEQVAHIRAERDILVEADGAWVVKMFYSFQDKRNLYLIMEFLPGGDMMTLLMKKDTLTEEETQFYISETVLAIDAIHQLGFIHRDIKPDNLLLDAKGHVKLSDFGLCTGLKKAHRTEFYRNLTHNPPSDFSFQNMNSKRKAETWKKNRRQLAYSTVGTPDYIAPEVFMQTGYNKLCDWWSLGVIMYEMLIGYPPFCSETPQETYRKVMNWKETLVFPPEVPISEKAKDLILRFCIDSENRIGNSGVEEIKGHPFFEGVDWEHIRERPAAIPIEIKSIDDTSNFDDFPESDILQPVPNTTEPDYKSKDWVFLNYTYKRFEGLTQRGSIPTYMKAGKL

CN1CCN(c2ccc(-c3cnc4c(c3)N(Cc3cc(Cl)ccc3Cl)CCN4)cn2)CC1
< 50%: all assays above

CN1CCN(c2ccc(-c3cnc4c(c3)N(Cc3cc(Cl)ccc3C(F)(F)F)CCN4)cn2)CC1
< 50%: all assays above

CN1CCN(c2ccc(-c3cnc4c(c3)N(Cc3c(F)ccc(F)c3Cl)CCN4)cn2)CC1
< 50%: all assays above

O=C(c1ccc(-c2cnc3c(c2)N(Cc2cc(Cl)ccc2C(F)(F)F)CCN3)cc1)N1CCC(N2CCCC2)CC1
< 50%: [1] | [4]

COC1CCN(C(=O)c2ccc(-c3cnc4c(c3)N(Cc3cc(Cl)ccc3C(F)(F)F)CCN4)cc2)CC1
< 50%: [1] | [4]

FC(F)(F)c1ccc(Cl)cc1CN1CCNc2ncc(-c3ccnc(N4CCNCC4)c3)cc21
< 50%: all assays above

CN1CCN(c2ccc(-c3cnc4c(c3)N(Cc3cc(F)ccc3F)CCN4)cn2)CC1
< 50%: all assays above

O=C(c1ccc(-c2cnc3c(c2)N(Cc2cc(Cl)ccc2C(F)(F)F)CCN3)cc1)N1CCCCC1
< 50%: [1] | [4]

CC(=O)N1CCN(c2cc(-c3cnc4c(c3)N(Cc3cc(Cl)ccc3C(F)(F)F)CCN4)ccn2)CC1
< 50%: all assays above

O=C(O)c1ccc(-c2cnc3c(c2)N(Cc2cc(Cl)ccc2C(F)(F)F)CCN3)cc1
< 50%: [1] | [4]
